Publication PMC5905335 (Cancer discovery, 2017)
Where “and” joins values, the source holds several entries; their conditions need not be identical. Equal entries are not always repeated. Where two headings read alike, the source gives them in different places.

Tests used:
[1] = tested on: BRCA mutation–associated breast cancer; test: Antitumor activity; type: in vivo, human; settings: 1.0 mg/day, BRCA1/2 mutation
How it was run: (§1)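 Adults with advanced solid tumours received oral test compound 1.0 mg once daily, continuously in 28-day cycles, in the expansion part. Entry required germline BRCA1/2 mutation confirmed by BRACAnalysis or local laboratory (ovarian/peritoneal, breast, prostate, pancreatic), DNA repair deficiency, or SCLC or Ewing sarcoma. Investigators assessed response by RECIST 1.1. ORR had exact 95% CI (Clopper–Pearson); PFS was estimated by Kaplan–Meier.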

Ewing sarcoma = test: Antitumor activity; type: in vivo, human; settings: 1.0 mg/day, n = 13, CR + PR + SD ≥16 weeks
How it was run: as §1

pancreatic cancer = test: Antitumor activity; type: in vivo, human
How it was run: as §1

PARP–DNA complexes = settings: in vitro, comparison with other PARP1/2 inhibitors, cited from earlier work
PARP = test: PBMC PARP activity; type: in vivo, human
[2] = tested on: BRCA-mutated ovarian cancer; test: Antitumor activity; type: in vivo, human
How it was run: as §1

[3] = type: in vivo; settings: Part 1 and Part 2; none considered related to study treatment
small cell lung cancer = test: Antitumor activity; type: in vivo, human; settings: 1.0 mg/day
How it was run: as §1

[4] = Plasma pharmacokinetics after single and multiple daily dosing; settings: human, in vivo; for Vd/F: Vz/F; for half-life: t1/2, mean (SD)
[5] = Urinary elimination of parent compound; type: in vivo, human; settings: daily dosing between 0.025 and 1.1 mg
How it was run: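 In dose escalation, fasted patients took a single oral dose, with PK sampling over 1 week. They then took the dose once daily for 28 days, followed by a 1-week break for sampling (doses 0.025–1.1 mg/day, 3+3 design). Urine was assayed by validated LC/MS-MS (LLOQ 25.0 pg/mL). Ae0–24, Fe0–24 and ARC0–24 came from noncompartmental analysis.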

PARP1/2 = settings: cited from earlier work

With `Cn1ncnc1[C@H]1c2n[nH]c(=O)c3cc(F)cc(c23)N[C@@H]1c1ccc(F)cc1` [talazoparib] the “Median PFS” value ([1]; n = 14) was 34.6 weeks, the ORR ([1]; n = 14) was 50.0% and the CBR ([1]; n = 14, CR + PR + SD ≥24 weeks) was 85.7%. The CBR (Ewing sarcoma) was 23.1%, the ORR (pancreatic cancer; 1.0 mg/day, pancreatic, n = 10) was 20.0% and the CBR (pancreatic cancer; 1.0 mg/day, pancreatic, n = 10, CR + PR + SD ≥16 weeks) was 30.0%. The “CBR ≥16 weeks” value (pancreatic cancer; 13 patients with pancreatic cancer from Part 1 and Part 2) was 31%, the “trapping PARP–DNA complexes at sites of single-strand DNA breaks” value (PARP–DNA complexes) was “most potent PARP1/2 inhibitor in vitro” and the “trapping PARP–DNA complexes at sites of single-strand DNA breaks” value (PARP–DNA complexes; listed as Talazoparib) was “superior in trapping PARP–DNA”. The “PARP activity, mean (SD)” value (PARP; multiple dosing 0.025 mg/day, n = 3) was 172 (206) % baseline, the “PARP activity, mean (SD)” value (PARP; multiple dosing 0.05 mg/day, n = 3) was 141 (52.5) % baseline and the “PARP activity, mean (SD)” value (PARP; multiple dosing 0.1 mg/day, n = 3) was 102 (98.0) % baseline. The “PARP activity, mean (SD)” value (PARP; multiple dosing 0.2 mg/day, n = 3) was 14.7 (5.04) % baseline, the “PARP activity, mean (SD)” value (PARP; multiple dosing 0.4 mg/day, n = 3) was 111 (96.5) % baseline and the “PARP activity, mean (SD)” value (PARP; multiple dosing 0.6 mg/day, n = 4) was 24.7 (8.19) % baseline. The “PARP activity, mean (SD)” value (PARP; multiple dosing 0.9 mg/day, n = 4) was 34.7 (27.4) % baseline, the “PARP activity, mean (SD)” value (PARP; multiple dosing 1.1 mg/day, n = 2) was 16.3 (5.63) % baseline and the “Median PFS” value ([2]; 1.0 mg/day, ovarian/peritoneal, BRCA1/2 mutation, analysis on 14 patients) was 36.4 weeks and 36.4 ^c weeks. For the same compound, the ORR ([2]; 1.0 mg/day, ovarian/peritoneal, BRCA1/2 mutation, n = 12) was 41.7%, the CBR ([2]; 1.0 mg/day, ovarian/peritoneal, BRCA1/2 mutation, n = 12, CR + PR + SD ≥24 weeks) was 66.7% and the “CBR lasting at least 24 weeks” value ([2]; any dose level, BRCA-mutated ovarian cancer with measurable disease, n = 25) was 76%. The “deaths associated with an AE during the study” value [3] was “eight”, the “Median PFS” value (small cell lung cancer; SCLC, n = 23) was 11.1 weeks and the ORR (small cell lung cancer; SCLC, n = 23) was 8.7%. For the same compound, the CBR (small cell lung cancer; SCLC, n = 23, CR + PR + SD ≥16 weeks) was 26.1%, the duration of response (small cell lung cancer; the two SCLC patients with PR) was 12.0 weeks and the “dose proportionality parameter β for AUC0–24, estimate (95% CI)” value [4] was 0.95 (0.84–1.05). The “dose proportionality parameter β for Cmax, estimate (95% CI)” value [4] was 1.11 (1.01–1.20), the “time to maximum plasma concentration (Cmax)” value [4] was ≤ 2 h and the AUC(0-inf) ([4]; 0.025 mg) was 5.33 ng·h/mL. For the same compound, the AUC(0-t) ([4]; 0.025 mg, AUC0–24, mean (SD)) was 0.952 ng·h/mL, the AUC(0-t) ([4]; 0.025 mg, AUC0–t, mean (SD)) was 3.6 ng·h/mL and the Cmax ([4]; 0.025 mg, mean (SD)) was 0.06 ng/mL. It also gave a Tmax ([4]; 0.025 mg, Tmax, median (min, max)) of 7.92 h, a Vd/F ([4]; 0.025 mg, mean (SD)) of 756 L and a half-life ([4]; 0.025 mg) of 100 h. For the same compound, the AUC(0-inf) ([4]; 0.05 mg) was 8.32 ng·h/mL, the AUC(0-t) ([4]; 0.05 mg, AUC0–24, mean (SD)) was 1.16 ng·h/mL and the AUC(0-t) ([4]; 0.05 mg, AUC0–t, mean (SD)) was 5.34 ng·h/mL. It also gave a Cmax ([4]; 0.05 mg, mean (SD)) of 0.0797 ng/mL, a Vd/F ([4]; 0.05 mg, mean (SD)) of 1240 L and a half-life ([4]; 0.05 mg) of 129 h. For the same compound, the AUC(0-inf) ([4]; 0.1 mg) was 37.6 ng·h/mL, the AUC(0-t) ([4]; 0.1 mg, AUC0–24, mean (SD)) was 3.16 ng·h/mL and the Cmax ([4]; 0.1 mg, mean (SD)) was 0.214 ng/mL. For the same compound, the Tmax ([4]; 0.1 mg, Tmax, median (min, max)) was 1.02 h, the Vd/F ([4]; 0.1 mg, mean (SD)) was 839 L and the half-life ([4]; 0.1 mg) was 229 h. The AUC(0-inf) ([4]; 0.2 mg) was 92.7 ng·h/mL, the Tmax ([4]; 0.2 mg) was 1.03 h and the AUC(0-t) ([4]; 0.2 mg, AUC0–24, mean (SD)) was 9.13 ng·h/mL. The AUC(0-t) ([4]; 0.2 mg, AUC0–t, mean (SD)) was 39.3 ng·h/mL, the Cmax ([4]; 0.2 mg, mean (SD)) was 0.788 ng/mL and the Vd/F ([4]; 0.2 mg, mean (SD)) was 678 L. It also gave a half-life ([4]; 0.2 mg) of 212 h, an AUC(0-inf) ([4]; 0.4 mg) of 60.1 ng·h/mL and an AUC(0-t) ([4]; 0.4 mg, AUC0–24, mean (SD)) of 13.5 ng·h/mL. It also gave an AUC(0-t) ([4]; 0.4 mg, AUC0–t, mean (SD)) of 43.7 ng·h/mL, a Cmax ([4]; 0.4 mg, mean (SD)) of 1.83 ng/mL and a Tmax ([4]; 0.4 mg, Tmax, median (min, max)) of 2.03 h. It also gave a Vd/F ([4]; 0.4 mg, mean (SD)) of 1050 L, a half-life ([4]; 0.4 mg) of 102 h and an AUC(0-inf) ([4]; 0.6 mg) of 120 ng·h/mL. For the same compound, the AUC(0-t) ([4]; 0.6 mg, AUC0–24, mean (SD)) was 37.9 ng·h/mL, the AUC(0-t) ([4]; 0.6 mg, AUC0–t, mean (SD)) was 97.9 ng·h/mL and the Cmax ([4]; 0.6 mg, mean (SD)) was 4.1 ng/mL. It also gave a Tmax ([4]; 0.6 mg, Tmax, median (min, max)) of 0.835 h, a Vd/F ([4]; 0.6 mg, mean (SD)) of 441 L and a half-life ([4]; 0.6 mg) of 58.6 h. The AUC(0-inf) ([4]; 0.9 mg) was 188 ng·h/mL, the AUC(0-t) ([4]; 0.9 mg, AUC0–24, mean (SD)) was 58.2 ng·h/mL and the AUC(0-t) ([4]; 0.9 mg, AUC0–t, mean (SD)) was 160 ng·h/mL. The Cmax ([4]; 0.9 mg, mean (SD)) was 6.1 ng/mL, the Tmax ([4]; 0.9 mg, Tmax, median (min, max)) was 2 h and the Vd/F ([4]; 0.9 mg, mean (SD)) was 468 L. The half-life ([4]; 0.9 mg) was 60.4 h, the AUC(0-inf) ([4]; 1 mg) was 200 ng·h/mL and the AUC(0-t) ([4]; 1 mg, AUC0–24, mean (SD)) was 85.1 ng·h/mL. For the same compound, the AUC(0-t) ([4]; 1 mg, AUC0–t, mean (SD)) was 182 ng·h/mL, the Cmax ([4]; 1 mg, mean (SD)) was 10.6 ng/mL and the Tmax ([4]; 1 mg, Tmax, median (min, max)) was 1.03 h. For the same compound, the Vd/F ([4]; 1 mg, mean (SD)) was 415 L, the half-life ([4]; 1 mg) was 52.9 h and the AUC(0-inf) ([4]; 1.1 mg) was 235 ng·h/mL. The AUC(0-t) ([4]; 1.1 mg, AUC0–24, mean (SD)) was 91.6 ng·h/mL, the AUC(0-t) ([4]; 1.1 mg, AUC0–t, mean (SD)) was 201 ng·h/mL and the Cmax ([4]; 1.1 mg, mean (SD)) was 13.2 ng/mL. For the same compound, the Tmax ([4]; 1.1 mg, Tmax, median (min, max)) was 1 h, the Vd/F ([4]; 1.1 mg, mean (SD)) was 549 L and the half-life ([4]; 1.1 mg) was 71 h. The “urinary elimination kinetics of the parent compound” value [5] was “linear urinary elimination kinetics” and the “catalytic activity compared with olaparib and rucaparib” value (PARP1/2) was “equivalent catalytic activity to olaparib and rucaparib”.
